We go through two compounds from article PMC3055939 (Chemical biology & drug design, 2011).

One may read the IC50 as the concentration at which inhibition is half-maximal. A lower IC50 goes with inhibition by little substance.

Each structure is given as a SMILES string.

The conditions of data set [1]: cited from earlier work.
The target in the next data set is purified PSMA (GCP2) (Homo sapiens, UniProt Q04609). Put plainly: IC50 determinations for PSMA inhibition. Format: biochemical. In short, it runs like this: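 Purified PSMA (working stock 50 μg/mL) was diluted in 50 mM Tris, pH 7.4, 1% Triton X-100 to give 15–20% substrate conversion without inhibitor. […] Reactions were quenched with 2% TFA in methanol, buffered with K2HPO4, and centrifuged. Product was quantified by HPLC, and IC50 was calculated.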
Sequence of purified PSMA (GCP2) (Q04609 whole entry): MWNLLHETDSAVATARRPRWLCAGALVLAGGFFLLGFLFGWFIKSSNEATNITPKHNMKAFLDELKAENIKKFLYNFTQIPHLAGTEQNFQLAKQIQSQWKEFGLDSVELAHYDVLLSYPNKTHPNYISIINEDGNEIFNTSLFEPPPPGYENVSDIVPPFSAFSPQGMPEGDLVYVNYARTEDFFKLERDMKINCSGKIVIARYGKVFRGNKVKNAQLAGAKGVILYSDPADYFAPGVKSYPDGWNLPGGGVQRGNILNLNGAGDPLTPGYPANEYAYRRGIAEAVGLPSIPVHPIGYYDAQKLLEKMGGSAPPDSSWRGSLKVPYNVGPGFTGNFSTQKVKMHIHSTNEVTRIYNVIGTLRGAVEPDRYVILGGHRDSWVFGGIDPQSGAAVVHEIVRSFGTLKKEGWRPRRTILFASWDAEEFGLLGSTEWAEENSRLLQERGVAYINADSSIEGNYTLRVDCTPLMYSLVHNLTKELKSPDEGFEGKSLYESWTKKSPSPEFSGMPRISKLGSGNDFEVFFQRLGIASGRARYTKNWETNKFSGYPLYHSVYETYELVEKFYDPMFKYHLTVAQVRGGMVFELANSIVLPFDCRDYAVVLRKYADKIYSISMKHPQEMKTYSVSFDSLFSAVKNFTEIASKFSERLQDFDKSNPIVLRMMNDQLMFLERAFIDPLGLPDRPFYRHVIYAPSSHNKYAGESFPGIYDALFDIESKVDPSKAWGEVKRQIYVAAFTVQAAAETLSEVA

Regarding `O=C(O)CCC(CP(=O)(O)O)C(=O)O` (centres unmarked) [2-PMPA], the oral bioavailability result in data set [1] is given as “poor oral bioavailability”.

`C=CS(=O)(=O)NC(CCC(=O)O)C(=O)O` (centres unmarked) [2e, 2-Ethenesulfonylamino-pentanedioic acid]: the IC50 against purified PSMA (GCP2) was over 100 µM.
